EBI2 block – EBI2 (human) antagonism; P32249; EBI2 beta-arrestin recruitment, luminescence, 7a,25-OHC stimulated; inhibition, % at 5 µM; 0.81% of 360,000 active; AID 651636; in the data active = inhibition above about 38%;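 also: enzyme fragment complementation signal reports receptor beta-arrestin coupling in cells; 0% = agonist plus DMSO wells and 100% = wells without agonist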
Target sequence (P32249 whole entry, looked up, the tested form may be a part): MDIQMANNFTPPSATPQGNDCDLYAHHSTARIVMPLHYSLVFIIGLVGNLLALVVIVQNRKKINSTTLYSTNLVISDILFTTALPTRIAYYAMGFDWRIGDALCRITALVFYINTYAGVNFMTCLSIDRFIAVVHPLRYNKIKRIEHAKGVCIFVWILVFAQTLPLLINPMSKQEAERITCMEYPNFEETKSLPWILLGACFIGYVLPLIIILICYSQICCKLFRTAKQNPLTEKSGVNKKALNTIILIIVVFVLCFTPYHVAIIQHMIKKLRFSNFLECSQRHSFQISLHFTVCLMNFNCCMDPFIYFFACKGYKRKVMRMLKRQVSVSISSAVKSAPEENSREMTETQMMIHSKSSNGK
APJ agonist – activates the human apelin receptor APJ; P35414; 0.11% of 330,000 active; activation, % at 20 µM; AID 2520; CHO-K1 APJ PathHunter beta-arrestin, luminescence; 0% DMSO wells, 100% apelin;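 active = activation more than six SD over the plate average, tested at 20 µM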;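 also: 0% = DMSO alone and 100% = apelin-13 at 10 nM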
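assay system = CHO-K1 APJ beta-arrestin complementation cell line | input = cell density 1000 per well | dosing = compound 20 µM once, DMSO 1% | timing = compound 90 min 25 °C, reagent 1 h | measured by = luminescence from split beta-galactosidase complementation, Galacton Star/Emerald II substrate | read-out basis = APJ agonist activity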
CCR6 antag – CCR6 (human) receptor antagonism. CHO-K1 CCR6 PathHunter beta-arrestin, luminescence, CCL20-stimulated. inhibition, % at 20 µM. 0.49% of 340,000 active;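 active = compounds whose inhibition of the agonist-driven luminescence signal at 20 µM reaches about 50%, limit read from the data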;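 also: cells stimulated with CCL20 at 14 nM final; plate controls were DMSO with CCL20 for no effect and DMSO without agonist for full effect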
APJ antagonist – blocks the human apelin receptor APJ; CHO-K1 APJ beta-arrestin complementation, luminescence; inhibition, % at 20 µM; 0.32% of 330,000 active; P35414;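 active = inhibition above about 40% at 20 µM, limit read from the data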;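 also: cells challenged with 10 nM apelin-13 agonist together with compound; plate controls were apelin-13 plus DMSO wells for no effect and DMSO wells lacking apelin-13 for full effect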
CXCR6 block – inhibitors of human CXCR6 receptor; O00574; CHO-K1 PathHunter CXCR6 beta-arrestin, luminescence; inhibition, % at 20 µM; 0.36% of 360,000 active; AID 602244; in the data active = inhibition above about 34%, passing the limit was not always enough;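 also: antagonist mode with CXCL16 agonist at 10 nM final; 0% = 10 nM CXCL16 with DMSO and 100% = unstimulated wells without agonist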
Target sequence (O00574 whole entry, looked up): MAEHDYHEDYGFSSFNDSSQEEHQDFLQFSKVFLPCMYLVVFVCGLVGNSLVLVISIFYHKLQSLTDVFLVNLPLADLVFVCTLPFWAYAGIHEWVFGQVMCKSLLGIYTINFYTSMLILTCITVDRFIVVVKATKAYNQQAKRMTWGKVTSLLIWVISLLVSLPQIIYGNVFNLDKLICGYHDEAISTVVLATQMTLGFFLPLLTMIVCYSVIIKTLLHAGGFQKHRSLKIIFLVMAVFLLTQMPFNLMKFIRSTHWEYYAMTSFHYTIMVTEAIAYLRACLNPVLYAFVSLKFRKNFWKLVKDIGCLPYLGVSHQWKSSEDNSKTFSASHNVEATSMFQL
APJ antag confirm – confirmation of human APJ apelin receptor antagonists; shares compounds with APJ antagonist; APJ beta-arrestin recruitment, luminescence, antagonist mode; inhibition, % at 20 µM; 66% of 950 active; in the data active = inhibition above about 50%
CXCR6 confirm – CXCR6 antagonism confirmation, single concentration; shares compounds with CXCR6 block; CHO-K1 CXCR6 PathHunter beta-arrestin, luminescence; inhibition, % at 20 µM; 65% of 700 active; AID 602409;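 active = mean inhibition over four retests above 40%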;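 also: receptor stimulated with 10 nM CXCL16 agonist; beta-galactosidase fragment complementation upon beta-arrestin recruitment to receptor; plate controls were CXCL16 plus DMSO for no effect and DMSO without CXCL16 for full effect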
An asterisk follows results filed as active; . = no result given. Shown are actives, neighbours in structure and some others; about 1.5% of the full set was active somewhere.

SMILES	EBI2 block	APJ agonist	CCR6 antag	APJ antagonist	CXCR6 block	APJ antag confirm	CXCR6 confirm
COc1ccc(/C=C2/CCC(CN3CCOCC3)C2=O)cc1 (stereo not drawn)	35.7	.	87.3*	.	70.4*	.	70.0*
CC1(C)O[C@@H]2C[C@H]3[C@@H]4C[C@H](F)C5=CC(=O)C=C[C@]5(C)[C@@]4(F)[C@@H](O)C[C@]3(C)[C@]2(C(=O)CO)O1	-4.0	-1.8	6.4	11.4	-0.1	.	.
O=C1N(c2ccccc2C(F)(F)F)O[C@@]1(c1ccccc1)C1CCCCC1	4.1	-2.9	26.0	8.1	5.1	.	.
CN(C)CC1CC/C(=C\c2ccc(O)cc2)C1=O (stereo not drawn)	31.3	.	85.7*	.	74.8*	.	76.6*
CCC(=O)N1CCN(c2ccc(NC(=O)COc3ccccc3Cl)cc2)CC1	5.0	-0.9	8.3	13.6	6.3	.	.
COc1ccccc1C(=O)NCC(=O)OC(C)C(=O)N(C)C1CCCCC1 (stereo not drawn)	-3.3	-1.1	1.7	20.5	5.6	.	.
O=[N+]([O-])c1cccc(Cl)c1NCCNc1ncc(C(F)(F)F)cc1Cl	2.4	-2.3	16.5	42.7*	4.6	31.1	.
O=C(NNC(=S)Nc1ccccc1)Nc1ccccc1	-2.0	-3.0	53.6*	43.0*	71.2*	38.9	38.7
Cc1cccnc1Nc1nc(-c2ccccn2)cs1	75.8*	-10.5	72.0*	79.6*	71.5*	103.2*	88.6*
N#CC(C#N)=C1C=CC=CN1/C(=C\c1ccco1)C(=O)c1ccccc1	77.7*	.	100.0*	.	97.7*	.	105.0*
O=C(Nc1nc2c(F)cc(F)cc2s1)c1ccccn1	63.4*	-8.1	79.4*	79.8*	49.3*	83.6*	68.5*
CC(C)(C)OC(=O)C[C@@H]1C/C=C\C[C@@H](CC(=O)N(CCO)Cc2ccccc2)C(=O)NC[C@@H](c2ccccc2)OC1=O	9.0	-4.5	23.0	20.2	27.3	.	.
COc1ccc(C)c(-n2c(=O)n(Cc3ccccc3)c(=O)c3[nH]cnc32)c1	36.8	-18.8	80.8*	68.6*	69.1*	117.3*	69.6*
N#Cc1c([N+](=O)[O-])cc([N+](=O)[O-])cc1S(=O)(=O)Cc1ccccc1	5.6	-1.4	105.9*	63.8*	94.6*	60.9*	86.9*
CCOC(=O)CN(C(=O)CSc1nnc(CNc2ccc(F)cc2)n1C)c1ccccc1	14.9	-6.6	7.7	-16.5	-2.8	.	.
O=C(NNC(=O)C12CC3CC(CC(C3)C1)C2)c1cnccn1	4.0	-1.2	10.0	2.7	13.2	.	.
COc1cccc(CN2CCN(C(=O)c3cccc(OC)c3)CC2)c1	-4.4	-1.5	13.1	4.0	2.6	.	.
CCCSc1cc(NCCOC(=O)CCC)c([N+](=O)[O-])c2nonc12	-5.1	-4.1	83.6*	41.6*	62.0*	74.6*	71.9*
Cc1nn(C)c(C(=O)NC(=S)Nc2ccccc2O)c1Cl	0.8	-13.4	50.1*	27.6	43.8*	.	32.2
Cc1cccc2c1N(C(=O)CN1C(=O)c3ccccc3C1=O)C(C)(C)c1ssc(=S)c1-2	5.7	-4.1	16.0	-5.9	7.4	.	.
Cc1ccc(C(C#N)c2ccc3c(C(F)(F)F)cc(C(F)(F)F)nc3n2)cc1 (stereo not drawn)	-8.8	-5.8	53.6*	49.1*	35.1	79.7*	.
O=C(NCCC1=CCCCC1)C1CCCN(S(=O)(=O)c2ccccc2)C1 (stereo not drawn)	-5.2	-2.8	5.4	14.1	1.9	.	.
O=C(COC(=O)c1cc2ccccc2oc1=O)c1cccc([N+](=O)[O-])c1	11.7	-6.3	51.7*	48.1*	28.7	82.9*	.
CC(C)(C)c1ccc(-n2nc(C#N)c(Cl)cc2=O)cc1	82.5*	-1.5	49.8	60.0*	60.8*	83.4*	69.5*
O=C1OCCN1N=Cc1ccco1	-4.4	.	-0.4	.	1.7	.	.
SMILES	EBI2 block	APJ agonist	CCR6 antag	APJ antagonist	CXCR6 block	APJ antag confirm	CXCR6 confirm
CCOc1cc(CN2CCN(c3cccc(C(F)(F)F)c3)CC2)ccc1O	12.6	0.0	7.0	-14.2	1.5	.	.
CCOC(=O)C1=C(C)NC2=C(C(=O)CC(c3cccs3)C2)C1c1cccs1 (stereo not drawn)	30.8	-10.8	54.0*	40.6*	41.8*	73.5*	45.2*
FC(F)(F)c1cnc(NNC(=S)Nc2ccc(Cl)cc2)c(Cl)c1	31.6	-9.7	94.4*	64.4*	72.2*	116.7*	84.5*
CN(N)c1ccc2c(C(F)(F)F)cc(C(F)(F)F)nc2n1	-3.5	-2.1	-1.0	13.4	-1.6	.	.
O=C(COC(=O)c1ccccc1NC(=O)c1ccccc1)c1ccc([N+](=O)[O-])cc1	-6.6	-1.9	22.6	-46.0	-9.4	.	.
COc1ccc(/C=C(/C(=O)c2cccs2)N2C=CC=CC2=C(C#N)C#N)cc1	23.1	.	83.8*	.	61.8*	.	57.4*
CC1CCCC(NC(=O)CCC(=O)c2ccc(F)cc2)C1C (stereo not drawn)	13.1	-3.7	12.6	11.0	-3.0	.	.
CC(C)(C)c1ccc(NC(=O)CNC2CCCc3ccccc32)cc1 (stereo not drawn)	-15.0	-0.9	7.7	3.2	-5.6	.	.
Cc1ccc(CNC(=O)c2cc(-c3cc(C)cc(C)c3O)n[nH]2)cc1	34.5	-1.0	8.1	2.5	-3.8	.	.
C=C1CCN([C@@H](Cc2ccccc2)C(=O)NCCC(C)C)S(=O)(=O)c2ccccc21	28.0	-2.0	24.3	-33.9	41.4*	.	42.0*
O=[N+]([O-])c1cc2cccnc2c2ncccc12	13.9	0.1	-6.3	-5.1	9.5	.	.
CCn1c(=O)cc(NC2=NCC(C)CN2c2cccc(Cl)c2)n(C)c1=O (stereo not drawn)	33.1	-9.8	66.2*	61.5*	57.1*	110.2*	59.5*
CC1CCC/C(=C\c2ccc(O)cc2)C1=O (stereo not drawn)	11.7	0.4	2.9	5.6	-9.0	.	.
O=C1OCC(CO)(CO)N=C1NNc1ccccc1[N+](=O)[O-]	7.9	-4.6	4.4	-2.8	-3.9	.	.
FC(F)(F)c1cccc(NC(=S)NNC(=S)Nc2ccc(Cl)cc2)c1	.	-1.7	.	-0.2	.	.	.
COc1ccccc1OC(=O)c1cc2ccccc2oc1=O	-12.3	-0.8	-6.5	11.1	-1.0	.	.
CCC(C)c1ccc(O)c(NC(=S)NC(=O)c2cccnc2)c1 (stereo not drawn)	19.2	-12.4	86.8*	67.3*	74.1*	130.7*	69.5*
CCS(=O)(=O)c1ncc(Cl)c(C(=O)Nc2ccc(S(=O)(=O)N(C)c3ccccc3)cc2)n1	86.5*	-5.0	94.4*	67.4*	85.0*	102.2*	92.3*
COC(=O)c1ccccc1-c1c2ccc(=N)cc-2oc2cc(N)ccc12	20.5	-9.0	67.0*	49.4*	45.2*	74.7*	62.0*
